Test results from paper PMC7216793 (Molecular pharmaceutics, 2020).

How the values were obtained:
[1] = shake flask solubility at different pH, UV at 270 nm; format: physicochemical; details: 24 h shake flask
Summary of the method: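 2 mg closed form in 200 μL buffered water was shaken 24 h in a closed vial. It was centrifuged 5 min at 16000 × g and supernatant pH was measured. Three 10 μL aliquots were diluted into 50:50 methanol/25 mM phosphate pH 10 and read at 270 nm. Concentration came from a calibration curve in the same diluent. Three independent measurements per pH.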

[2] = acid titration of basic MIDD0301 solution with 1 N HCl; format: physicochemical; details: 50 μM in 0.1 N NaOH, water with 30 % DMSO; nonlinear regression
[3] = spectrophotometric pH transition; format: physicochemical; details: absorbance difference at 252 and 292 nm vs pH
Summary of the method: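 Closed or open form at 50 μM (1% DMSO), in buffers adjusted to 0.1 M ionic strength with KCl: 50 mM phosphoric acid pH 1–2, 50 mM acetate pH 3–5, 50 mM phosphate pH 6–8, 12.5 mM borate pH 9. After 24 h at rt, spectra were read 230–400 nm, DMSO blank subtracted (two experiments, duplicate). Summed absorbance differences at 252/292 nm vs pH were fitted by nonlinear regression.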

[4] = mass spectrometry analysis of pH dependent ratio of closed and open MIDD0301; format: physicochemical
Summary of the method: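 Closed form at 50 μM in water was brought to pH 1 with 0.1 M HCl. It was then stepped up to pH 9 with 10% ammonium hydroxide, taking an aliquot at each pH. Aliquots stood 24 h at rt, then final pH was measured. Each was infused directly into the MS without LC or added solvent. Closed:open ratio came from peak heights at 414 and 432 m/z.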

[5] = kinetics of ring opening and closing by 1H-NMR; format: physicochemical; details: 0.1 N DCl in 50:50 D2O:d6-DMSO
[6] = kinetics of ring opening and closing by UV absorbance at 246 nm; format: physicochemical; details: UV 246 nm, aqueous 0.1 N HCl
Summary of the method: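 Four replicate wells, each with 5 μL of 1 mM closed form plus 75 μL aqueous acid (0.1 N HCl; final 62.5 μM). A246 read every 30 s for 260 min, with a DMSO-containing buffer blank subtracted. Averaged absorbance-time curves (n = 4) were fitted by first-order kinetics to give k and half-life.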

[7] = logD oct/wat at different pH; format: physicochemical; details: 1-octanol/buffered water, 24 h
Summary of the method: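 Shake-flask partition of the closed form. 200 μL of 2.5 mM in 1-octanol was added to 300 μL water-saturated octanol and 500 μL octanol-saturated buffer (pH 1–9). Vials were shaken overnight and left 1 h to separate. Aliquots of each layer were diluted in octanol or buffer and read at 270 nm (isosbestic). Concentrations came from per-phase calibration curves. Run in triplicate.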

[8] = pharmacokinetic study in mice: blood, lung and brain concentrations by LC-MS/MS; format: in vivo, Swiss Webster mice
Summary of the method: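 Six-week-old female Swiss Webster mice (SPF) received closed or open form by intragastric gavage at 25 mg/kg in various vehicles (n = 4). At 60 min, heparinised blood was drawn by cardiac puncture and non-perfused brain and lungs were harvested. Samples were extracted in methanol with internal standard. Both forms were quantified by LC-MS/MS (C18; methanol/water, 0.1% formic acid; positive mode).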

[9] = system: asthmatic mice (ovalbumin sensitized and challenged model); details: cited from earlier work
[10] = oral dosages of 1000 mg/kg; cited from earlier work
[11] = 28 day dosing of 100 mg/kg; cited from earlier work
[12] = system: airway resistance induced with methacholine; details: airway resistance induced with 25 mg/ml methacholine; cited from earlier work
[13] = earlier work, no reference given; cited from earlier work
ASM = details: cited from earlier work
[14] = mice, 25 mg/kg oral, 60 min, Entry 1: 2.5 % PEG400, 98 % HPMC (2 % in water), pH 6.1
[15] = mice, 25 mg/kg oral, 60 min, Entry 2: 40 % propylene glycol, 60 % HPMC (2 % in water), pH 5.9
[16] = mice, 25 mg/kg oral, 60 min, Entry 4: 2.5 % PEG400, 98 % HPMC (2 % in PBS, pH 7.4)
[17] = mice, 25 mg/kg oral, 60 min, Entry 4: 2.5 % PEG400, 98 % HPMC (2 % in PBS, pH 7.4), listed as Closed MIDD0301, 25 mg/kg
[18] = mice, 25 mg/kg oral, 60 min, Entry 4: 2.5 % PEG400, 98 % HPMC (2 % in PBS, pH 7.4), listed as closed MIDD0301, 25 mg/kg
[19] = mice, 25 mg/kg oral, 60 min, Entry 5: pretreatment with omeprazole (30 mg/kg), 2.5 % PEG400, 98 % HPMC (2 % in PBS)

With `C[C@H]1N=C(c2ccccc2F)c2cc(Br)ccc2-n2cnc(C(=O)O)c21` [MIDD0301] the aqueous solubility ([1]; neutral pH) was over 3000 µg/mL, the aqueous solubility ([1]; pH 3.9) was under 100 µg/mL and the “pH of inflection, acid titration” value [2] was 4.69. The “pH of the spectrophotometric transition” value [3] was 4.34, the “closed MIDD0301 remaining by MS” value ([4]; 0.1 N HCl, after 24 h) was 10% and the “open MIDD0301 share by MS” value ([4]; pH 6, after 24 h) was 17%. For the same compound, the “open MIDD0301 share by MS” value ([4]; pH 7 and higher, 24 h) was 2%, the “calculated equilibrium pH (equal peak heights of closed and open form)” value ([4]; water, 24 h, MS 414 vs 432 m/z) was 4.3 and the “pH range in which the equilibrium between open and closed form was observed” value ([4]; water, MS) was 4–5. The “kacid, conversion of closed to open MIDD0301” value ([5]; 2.4 mM, pseudo first order) was 0.050 min⁻¹, the “half-life of ring opening” value [5] was 13.7 min and the “kacid, conversion of closed to open MIDD0301” value ([6]; 62.5 μM) was 0.142 min⁻¹. For the same compound, the “half-life in 0.1 N HCl” value [6] was 4.8 min, the “pH range of highest concentration in 1-octanol” value [7] was 2–5 and the “percentage of open MIDD0301 in comparison to closed MIDD0301” value ([8]; all biological samples, all formulations) was at most 4%. For the same compound, the “Concentration of closed MIDD0301, Brain” value [8, 14] was 87 ± 27 nM, the “Concentration of open MIDD0301, Blood” value [8, 14] was 9 ± 3 nM and the “Concentration of open MIDD0301, Brain” value [8, 14] was 3 ± 1 nM. For the same compound, the “Concentration of open MIDD0301, Lung” value [8, 14] was 5 ± 2 nM, the “open MIDD0301, % of closed MIDD0301, Blood” value (shortened to “open MIDD0301, % … Blood”) [8, 14] was 3% and the “open MIDD0301, % of closed MIDD0301, Brain” value (shortened to “open MIDD0301, % … Brain”) [8, 14] was 2%. The “open MIDD0301, % of closed MIDD0301, Lung” value (shortened to “open MIDD0301, % … Lung”) [8, 14] was 2%, the “concentration of open MIDD0301 as % of closed MIDD0301, all samples” value ([8]; mice, 25 mg/kg oral, 60 min, Entry 1, blood, lung, brain) was 2–3% and the “Concentration of closed MIDD0301, Brain” value [8, 15] was 104 ± 42 nM. For the same compound, the “Concentration of open MIDD0301, Blood” value [8, 15] was 6 ± 2 nM, the “Concentration of open MIDD0301, Brain” value [8, 15] was 3 ± 1 nM and the “Concentration of open MIDD0301, Lung” value [8, 15] was 9 ± 2 nM. For the same compound, the “open MIDD0301, % … Blood” value [8, 15] was 3%, the “open MIDD0301, % … Brain” value [8, 15] was 3% and the “open MIDD0301, % … Lung” value [8, 15] was 2%. The “Concentration of closed MIDD0301, Brain” value [8, 16] was 130 ± 24 nM, the “Concentration of open MIDD0301, Blood” value [8, 16] was 18 ± 14 nM and the “Concentration of open MIDD0301, Brain” value [8, 16] was 4 ± 3 nM. For the same compound, the “Concentration of open MIDD0301, Lung” value [8, 16] was 28 ± 19 nM, the “open MIDD0301, % … Blood” value [8, 16] was 4% and the “open MIDD0301, % … Brain” value [8, 16] was 3%. The “open MIDD0301, % … Lung” value [8, 16] was 2%, the “Concentration of closed MIDD0301, Blood” value [8, 17] was 413 ± 116 nM and the “Concentration of closed MIDD0301, Lung” value [8, 17] was 1745 ± 1121 nM. The “Concentration of closed MIDD0301, Blood” value [8, 18] was 413 nM, the “Concentration of closed MIDD0301, Lung” value [8, 18] was 2046 nM and the “Concentration of closed MIDD0301, Blood” value [8, 19] was 516 ± 180 nM. For the same compound, the “Concentration of closed MIDD0301, Brain” value [8, 19] was 159 ± 33 nM, the “Concentration of closed MIDD0301, Lung” value [8, 19] was 2046 ± 1155 nM and the “Concentration of open MIDD0301, Blood” value [8, 19] was 20 ± 8 nM. The “Concentration of open MIDD0301, Brain” value [8, 19] was 4 ± 2 nM, the “Concentration of open MIDD0301, Lung” value [8, 19] was 32 ± 21 nM and the “open MIDD0301, % … Blood” value [8, 19] was 4%. For the same compound, the “open MIDD0301, % … Brain” value [8, 19] was 3%, the “open MIDD0301, % … Lung” value [8, 19] was 2% and the “MIDD0301 in non-perfused brain as % of lung concentration” value ([8]; mice, oral, under these specific conditions (Conclusions)) was “less than 10%”. For the same compound, the “IL-17A, IL-4 and TNFα in the lungs” value ([9]; asthmatic mice) was “reduction”, the “airway hyperresponsiveness to methacholine challenge” value ([9]; oral 100 mg/kg) was “reduced airway hyperresponsiveness” and the “eosinophil, CD4+ T cell and macrophage numbers in the lungs” value ([9]; oral 100 mg/kg) was “reduced”. The “CNS effects in sensorimotor studies” value [10] was “no CNS effects”, the “humoral immune response to T-dependent antigen dinitrophenyl-keyhole limpet haemocyanin” value [11] was “no change” and the signs of toxicity [11] was “no signs of toxicity”. The “nebulized dose sufficient to overcome airway resistance” value [12] was 0.8 mg/kg and the “oral dosage required to achieve pharmacological effects” value [13] was 50 mg/kg.

In the case of `CC(C)c1cccc(C(C)C)c1O` [propofol], the “effect on airway smooth muscle” value (ASM) is listed as “relaxed ASM”.
